Shown are actives, neighbours in structure and some others; about 12% of the full set was active somewhere.
Arbovirus inh: antivirals against arbovirus infection; arbovirus infection cell-based antiviral screen; inhibition, % at 10 µM; 200,000 compounds, 0.37% hits; in the data active means inhibition above about 30%
CHOP inhibitor: blocks CHOP induction under ER stress; 220,000 compounds, 3.8% hits; CHO-K1 CHOP-promoter luciferase, tunicamycin-induced, 15-18 h; inhibition, % at 10 µM;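 active means compounds that reduced the stress-induced luciferase reporter signal by more than about 70% of percent inhibition, limit read from the data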;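 further: 0% = tunicamycin plus vehicle and 100% = wells without tunicamycin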
Lmaj promast: reduces viability of Leishmania major promastigotes; resazurin fluorescence viability; inhibition, % at 10 µM; 200,000 compounds, 9% hits; AID 1063;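 further: promastigotes grown with compound for 44 hours at 28 °C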
Wee1 stabilizer: blocks degradation of human Wee1 kinase | P30291 | 220,000 compounds, 1.2% hits | AID 1321 | reporter increase, % at 5 µM | HeLa Luc-Wee1K328M stability, luciferase luminescence; 100% = proteasome inhibitor MG132 effect;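 active means activation above the mean of all tested compounds plus 3 SD, set per screening run, cut at about 8.8% in these data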;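 further: cells exposed to compound for 20 h before luminescence read; 0% = DMSO alone and 100% = MG132 at 30 µM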
Rad51 HR inh: blocks human Rad51 in homologous recombination. hRad51 DNA strand exchange, fluorescence dequenching. inhibition, % at 10 µM. 200,000 compounds, 0.085% hits;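 active means inhibition above 40% at the single screening dose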;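 further: 0% = DMSO control wells and 100% = blanks with heterologous ssDNA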
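Material: hRad51 filaments on single-stranded DNA; Reagent: Donor/quencher-labelled 47-bp dsDNA substrate; Compound: 10 µM final, single point; Schedule: 37 °C 15-min filament assembly, 30-min compound preincubation, 15-min exchange; Technique: FRET fluorescence, excitation 485 nm, emission 520 nm; Benchmarks: control wells and blank wells on each plate.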
PKD1 inh: blocks activity of human protein kinase D1 | PKD1 kinase fluorescence polarization assay | inhibition, % (test concentration not listed) | 200,000 compounds, 0.056% hits | Q15139
Target sequence (Q15139 whole entry, looked up): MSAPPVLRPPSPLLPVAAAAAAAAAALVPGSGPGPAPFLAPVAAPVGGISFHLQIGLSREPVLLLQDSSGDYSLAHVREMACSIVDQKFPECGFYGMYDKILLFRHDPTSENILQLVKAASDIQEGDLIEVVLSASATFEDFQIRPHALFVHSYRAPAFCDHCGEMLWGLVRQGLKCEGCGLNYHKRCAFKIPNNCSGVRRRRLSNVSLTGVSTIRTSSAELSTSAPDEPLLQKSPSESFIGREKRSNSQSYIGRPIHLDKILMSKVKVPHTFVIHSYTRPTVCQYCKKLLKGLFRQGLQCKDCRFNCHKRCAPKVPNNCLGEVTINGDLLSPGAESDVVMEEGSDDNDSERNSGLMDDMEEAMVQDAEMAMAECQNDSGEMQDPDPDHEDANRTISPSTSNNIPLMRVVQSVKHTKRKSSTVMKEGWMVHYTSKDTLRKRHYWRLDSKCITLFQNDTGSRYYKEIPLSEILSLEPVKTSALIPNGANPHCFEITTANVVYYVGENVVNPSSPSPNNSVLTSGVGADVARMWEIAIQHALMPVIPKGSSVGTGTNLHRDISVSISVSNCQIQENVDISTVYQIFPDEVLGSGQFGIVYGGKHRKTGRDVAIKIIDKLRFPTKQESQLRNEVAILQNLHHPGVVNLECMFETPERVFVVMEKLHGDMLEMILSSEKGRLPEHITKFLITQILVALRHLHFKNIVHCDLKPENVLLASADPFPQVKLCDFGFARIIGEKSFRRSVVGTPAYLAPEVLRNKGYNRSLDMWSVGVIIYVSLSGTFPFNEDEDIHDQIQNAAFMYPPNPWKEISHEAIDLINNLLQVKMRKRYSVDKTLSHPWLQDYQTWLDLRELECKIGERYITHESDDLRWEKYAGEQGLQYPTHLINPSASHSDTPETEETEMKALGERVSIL
* = called active by the depositor. Unless noted, no stated cut-off is given here; in the data, active means inhibition above about 50%; inactive means the rest.

Screening Clc1ccc(Nc2ccc(NCc3ccccc3)nn2)cc1 returned Arbovirus inh -34, CHOP inhibitor 13, Lmaj promast 91*, Wee1 stabilizer 2, Rad51 HR inh -7 and PKD1 inh -2.
For CSc1nc2ccccc2n1CC(=O)Nc1ccccc1 the results were Arbovirus inh 0, CHOP inhibitor 21, Lmaj promast 0, Wee1 stabilizer -1, Rad51 HR inh -3 and PKD1 inh -7.
`CCCCCCNc1c([N+](=O)[O-])c(=O)sc2ccccc12` gave Arbovirus inh 2, CHOP inhibitor 31, Lmaj promast 18, Wee1 stabilizer -2, Rad51 HR inh 3 and PKD1 inh -3.
`CCCOc1ccc(NC(=O)C2CC(=O)N/C(=N/N=C(C)/C=C/c3ccc(N(C)C)cc3)S2)cc1` (configuration not stated) gave Arbovirus inh -7, CHOP inhibitor 72*, Lmaj promast 3, Wee1 stabilizer -3, Rad51 HR inh -12 and PKD1 inh 8.
`CCOC(=O)c1ccc(NC(=S)N(CCCN(CC)CC)Cc2ccco2)cc1` gave Arbovirus inh -3, CHOP inhibitor 15, Lmaj promast 100*, Wee1 stabilizer 1, Rad51 HR inh -4 and PKD1 inh 1.
`CCOC(=O)C1=C2SCC(=O)N2C(N)=C(C#N)C1` gave Arbovirus inh 8, CHOP inhibitor -8, Lmaj promast -8, Wee1 stabilizer -1, Rad51 HR inh -3 and PKD1 inh -7.
For CC1=CC(=O)N(c2ccn(C)n2)C1=O the results were CHOP inhibitor -26, Wee1 stabilizer 0 and Rad51 HR inh -19.
Screening Cc1cc(C)cc(N=Cc2[nH]c3ccc(Br)c(Cl)c3c2O)c1 returned Arbovirus inh -25, CHOP inhibitor 103*, Lmaj promast -1, Wee1 stabilizer 1 and PKD1 inh -7.
For COc1ccccc1NC(=S)N(Cc1cccnc1)Cc1ccccc1Cl the results were Arbovirus inh 4, CHOP inhibitor -7, Lmaj promast 77*, Wee1 stabilizer 3, Rad51 HR inh -1 and PKD1 inh -3.
Cc1ccc2nc(-c3cccnc3)cc(C(=O)Nc3ccc(F)cc3C)c2c1 was read as Arbovirus inh -1, CHOP inhibitor 22, Lmaj promast 15, Wee1 stabilizer -1, Rad51 HR inh 7 and PKD1 inh -8.
`O=C(c1ccccc1)c1ccc(N2CCOCC2)c(NC(=O)c2ccco2)c1` gave Arbovirus inh -2, CHOP inhibitor -2, Lmaj promast 64*, Wee1 stabilizer 0, Rad51 HR inh -17 and PKD1 inh -3.
For COc1ccccc1C(=O)COC(=O)CNS(=O)(=O)c1ccc(C)cc1 the results were Arbovirus inh 4, CHOP inhibitor 18, Lmaj promast 0, Wee1 stabilizer -1, Rad51 HR inh 1 and PKD1 inh -1.
For O=C(NCc1cccs1)C(Cc1ccccc1)NS(=O)(=O)c1cccs1 (configuration not stated) the results were Arbovirus inh -3, CHOP inhibitor 4, Lmaj promast 14, Wee1 stabilizer -2, Rad51 HR inh 4 and PKD1 inh -13.
For COc1ccccc1NC(=O)C(=O)N/N=C/c1ccc([N+](=O)[O-])s1 the results were Arbovirus inh -3, CHOP inhibitor 2, Lmaj promast 100*, Wee1 stabilizer -2, Rad51 HR inh 5 and PKD1 inh -5.
`N#C/C(=C/c1ccc(N2CCCC2)c([N+](=O)[O-])c1)c1nc2ccccc2[nH]1` gave Arbovirus inh -5, CHOP inhibitor 78*, Lmaj promast -4, Wee1 stabilizer 1, Rad51 HR inh -14 and PKD1 inh 4.
`COC(=O)c1sccc1NC(=O)c1ccc(C)o1` gave Arbovirus inh -1, CHOP inhibitor -15, Lmaj promast 1, Wee1 stabilizer -1, Rad51 HR inh 3 and PKD1 inh 1.
O=C(NCN1CCN(c2ccccc2F)CC1)c1ccccc1 was read as Arbovirus inh -3, CHOP inhibitor 10, Lmaj promast -5, Wee1 stabilizer -2, Rad51 HR inh -7 and PKD1 inh -1.
For O=C(Nc1nc2ccccc2n1CCOc1ccc(Cl)cc1)c1ccco1 the results were Arbovirus inh -16, CHOP inhibitor 47, Lmaj promast 90*, Wee1 stabilizer 1, Rad51 HR inh 2 and PKD1 inh -6.
`Cn1c(Cc2ccccc2)nnc1SCC(=O)N1CCN(c2ccccc2)CC1` gave Arbovirus inh -3, CHOP inhibitor 9, Lmaj promast -4, Wee1 stabilizer 4, Rad51 HR inh -6 and PKD1 inh -10.

From PubChem BioAssay
